Test system: MS2 coat protein
Assay: apparent Kd, MS2 coat protein; higher = weaker binding; RNA-MaP array; FMN 200 µM where present
Summary of the method: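 Designs were transcribed by stalled E. coli RNA polymerase on Illumina sequencing-chip clusters. They were titrated with SNAP-549-labelled MS2 coat protein from 0.7 or 1.5 nM, doubling to 3 µM, in 100 mM Tris-HCl pH 7.5, 80 mM KCl, 4 mM MgCl2, BSA, DTT, yeast tRNA and Tween-20, without and then with constant ligand. The apparent Kd is the median of filtered per-cluster fits after normalisation of green signal to red-channel RNA signal and control-cluster median Fmax.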

[1] = designed as: OFF switch for flavin mononucleotide, no ligand
[2] = ligand present: flavin mononucleotide, designed as: OFF switch for flavin mononucleotide
[3] = designed as: ON switch for flavin mononucleotide, no ligand
[4] = ligand present: flavin mononucleotide, designed as: ON switch for flavin mononucleotide

| Sequence | apparent Kd [1] [nM] | apparent Kd [2] [nM] | apparent Kd [3] [nM] | apparent Kd [4] [nM] |
| --- | --- | --- | --- | --- |
| UGUCGGAGCAGAGGAUAUUACAUGAGGAUCACCCAUGUAUGAACGAAUAGCUGGAAACAGCAAUGUAAGAAGGCUGCUCCGACA | 6 | 10.4 |  |  |
| CUUUUGUGAGGAUAUCAGUAGUAGAACAAUAGUACUACUACUGAGAAGGCACAUGAGGAUCACCCAUGUUCUUC | 33.5 | 118 |  |  |
| UGUCGGAGCAGAGGAUAUGACAUGAGGAUCACCCAUGUAUGAACCAAUAGCUGGAAACAGCAAUGUAAGAAGGCUGCUCCGACA | 5.98 | 6.79 |  |  |
| CCCGAGUUAGGAUAUCGGACUGGCCCGCACAGGCUAGCAAUUGAGAAGGAACAUGAGGAUCACCCAUGUGAGUA | 24.2 | 61.6 |  |  |
| GGUACGCAUGUAGGAUAUCGAGCUCAAAGAGCUCGAGAAGGACAUGAGGAUCACCCAUGUCGUCACAGACAGUGACGGCGUACC | 20 | 38.7 |  |  |
| UGUCAAGCAGGAUAUGCACGUAAUAACAUGAGGAUCACCCAUGUGACCGAUUUAUAUUCUGCAGAAGGGCUUGGUU | 37.8 | 140 |  |  |
| AAGAAAGAAACAUAGGAUAUCAAGGAUAUAACAUGAGGAUCACCCAUGUAAAUACGAAAGUAUAAUGAGAAGGAUGGAUGAUCUUC |  |  | 86.1 | 122 |
| GCAGACGUAGUGAGGAUAUGCUCUACCUCGGUAGAGCAGAAGGCACAUGAGGAUCACCCAUGUGAUUUCUCUGC | 37.2 | 421 |  |  |
| UUGUUAUAUGUAGGAUAUGCAUAUUAUUAUUAUGCAGAAGGACAUGAGGAUCACCCAUGUAUAUUAUUAUUAUAUAUUAUAUAU | 28.3 | 41.6 |  |  |
| GAGAAGUCAGGAUAUGCUGCUCGUCACUUGCGUGAUGAGUAGCAGAAGGGACAUGAGGAUCACCCAUGUAAAGA | 51.2 | 64.5 |  |  |
| UGUCGGAGCAGAGGAUAUUACAUGAGGAUCACCCAUGUAUGAACCAAUAGCUGGCAACAGCAAUGUAAGAAGGCUGCUCCGACA | 12.8 | 168 |  |  |
| AAAAUGUCAGGAUAUGCGAAGGCGUCUGACGGACGAGGAUUGCAGAAGGGACAUGAGGAUCACCCAUGUAAAAA | 54.5 | 138 |  |  |
| UUAUACAUGAGGAUCUCCCAUGACAUGAGGAUCACCCAUGUGCAGGAUAUACGUGUUAUAAUAUAGUAGAAGGGCAGUCUAUGU | 27.2 | 66.5 |  |  |
| GCUGACGAUGUAGGAUAUCUCGACGAUAAGUCGAGAGAAGGACAUGAGGAUCACCCAUGUCUCAAAACGUCAGCGAGGAAACUC | 16.4 | 17.4 |  |  |
| UAUAUUAUUAUAGGAUAUGGAUAUGAUGCAUAUCCAGAAGGGUGAUUAUAAUAUUUUCUGUACAUGAGGAUCACCCAUGUUUAG |  |  | 134 | 32.5 |
| UUUCAGUCAGGAUAUCGUUAAUUUAAUUGUUUGUUUUAGUUCGAGAAGGGACAUGAGGAUCACCCAUGUAAUUU | 33.1 | 51.3 |  |  |
| GCUAUCGUUGUAGGAUAUGCUUGCCAAAGGCGAGCAGAAGGACAUGAGGAUCACCCAUGUCAGUGGUUGAAGAGAAGAGAUGGC | 27 | 61.5 |  |  |
| GAAAGGGCAGGAUAUGCAGAGAGAGAGAGAGAGAGAAAAAAACAUGAGGAUCACCCAUGUAGAAGGGCCGAAAG | 34.8 | 39.1 |  |  |
| GUCCGAAGGGAGAAGGGCUAGGAGGUCCAGCUUAUGUGUGUUGCAACAUGAGGAUCACCCAUGUAGCAGGAUAUCCCUUGUACA | 54.2 | 267 |  |  |
| GGCGACCUAGGAUAUACAUGAGGAUCACCCAUGUUUAUCUAAUAGAUGAAGACGGGUUGUAGAAGGAGGAAAAU | 15.6 | 19.4 |  |  |
| CUGACGUUUGAAGGAUAUGACAUGUUGAAGCGUAUUGACAGCCCUGCACAUGAGGAUCACCCAUGUCAGAAGGUCAACCGUUGA | 7.11 | 20.3 |  |  |
| AAGAGUAGAGGAUAUAUAUGAAAAGAGUCGAAAGACUCAAAACAUGAGGAUCACCCAUGUAGAAGGCUACUCAA | 17.8 | 21.1 |  |  |
| AUUUUAAAGGGAGGAUAUACAUGAGGAUCACCCAUGUAAACAUGAGGAUCACCCUUGUAAACAAUGUAGAAGGCCUAAAUCUAU | 13 | 16.1 |  |  |
| UGGUACAUCGGAGGAUAUCAUGUAGAUACAUGAGGAUCACCCAUGUCGAUGGAGACAUCGGAGAUUGAGAAGGCCGAUGUACCU |  |  | 612 | 31.7 |
| AGUAAGAUGCAGAAGGUGUUAGCUAGAGCUACGACAUGAGGAUCACCCAUGUACUCAAAACCGUACAAGGAUAUGCAUCUUACA |  |  | 9.55 | 6.26 |
| GUAUUUUAAGUAAGGAUAUACCUCUGGAAACAGAGGUAGAAGGUACAUGAGGAUCACCCAUGUUUCUCUUUUGG | 17 | 23.6 |  |  |
| ACGUGUCGUGUAGGAUAUGACACAGGAAACUGGUCAGAAGGACAUGAGGAUCACCCAUGUAAAAUGUUCAAGAAUAACGUAUGC | 43.3 | 108 |  |  |
| AUAUGAUAGAUAGGAUAUACUGAGGUUGAAUGGGUAGAAGGAUCGAUAGGGAAGACUACAUGAGGAUCACCCAUGUUGUGGAUU |  |  | 88.4 | 52.6 |

| Sequence | apparent Kd [1] [nM] | apparent Kd [2] [nM] | apparent Kd [3] [nM] | apparent Kd [4] [nM] |
| --- | --- | --- | --- | --- |
| GUGAGGUAAGGAUAUAGUAGUGAAGGUAAGAUAUGAGAAUGCUAGAAGGUACAUGAGGAUCACCCAUGUUCGGG | 117 | 116 |  |  |
| GCUACAUAUAUUAAGUAUGAUUAACUAGAAGGUAGAUACAUGAGGAUCACCCAUGUUAAGAGUUCUAAGGAUAUAGUUUGUAGC |  |  | 113 | 56.6 |
| GAUCCGUCCUAGAAGGCCAUCCAACAUGAGGAUCACCCAUGUGCGGACUGGAGGAUAUAGGUGGGAUAGGCCUAGGGCCCGGUC |  |  | 7.43 | 5.55 |
| GCAUCCAUAGUGAGGAUAUACCUCUGGAUACAUAGGUAGAAGGCACAUGAGGAUCACCCAUGUUCCUAGGAUGC | 20.2 | 40.1 |  |  |
| UGAUCGAGAGAUCUUAGAUUCUGGUAGGAUAUACAUAUUGUAAUAUAGACAUGAGGAUCACCCAUGUAGAAGGACUAGAGUCUA | 6.6 | 11.5 |  |  |
| GUUUUUUCUCAUGUACAUGAGGAACAUGAGGAUCACCCAUGUAGAAGGAAUUUUUUUAAGUUUAGUUAGGAUAUACAUAUAUUG | 48.8 | 28.6 |  |  |
| GGAGGACAUCAAUACAUGAGGAUCACCCAUGUCGAAUGAUAUGAGGAUAUGCAUCGGAAAACGAUGUAGAAGGCAUAGUCCUCC |  |  | 15.1 | 6.06 |
| CUGUUAUAGGUCCAGAAUUACAACAUGAGGAUCACCCAUGUGCAGGAUAUCGGGUUAAUAAACGACGAGAAGGGCAUAGUCACG | 35.6 | 104 |  |  |
| UUGCAGUCAUCAGGAUAUAGUAUUACGGCCAUUUAUAUUUUCAUACAUGAGGAUCACCCAUGUCGCUAGAAGGGAUUAUCGAUU | 47.7 | 43 |  |  |
| UGGACGACCCGAGGAUAUCAAAGGCCCGGGUAAGUUCCUCAGACAUGAGGAUCACCCAUGUUAAAUGAGAAGGCGGGUAGCCGA | 203 | 268 |  |  |
| UAGACACUUACAGGAUAUAGGGCAGAGGGUGCCCUAGAAGGGUGAACAUGAGGAUCACCCAUGUAUGUGUCUGAUUAGAAGGCA |  |  | 36.2 | 69.4 |
| CUAUUGGUAACAGGAUAUAUGAGUCCUACAUGAGGAUCACCCAUGUAGGUGAUCAAACGUGAUUAGUAGAAGGGUUACCAAUAG |  |  | 15.6 | 7.77 |
| AAAAAGUGAGGAUAUGCUGCUCGUCACUUGCGUGAUGAGUAGCAGAAGGCACAUGAGGAUCACCCAUGUGGGAA | 82.6 | 170 |  |  |
| UCGCGGGAGCAGAAGGGAUAGGCCUAUUGUCGUGGAGUCUACACUUAACAUGAGGAUCACCCAUGUCAGGAUAUGCCCACGCGA | 8.8 | 10.6 |  |  |
| AGUUCCUCCGCAGGAUAUGUGCUCUUUAUCACAUGAGGAUCACCCAUGUCAGCCGAAACGGCGAGACAGAAGGGUGGUGGUGCC |  |  | 213 | 169 |
| UUGAUAAAUUAGAAGGCGAGAUAAAAUACAAUAAACAUGAGGAUCACCCAUGUGUACCCAUGUUUUGAGGAUAUAGACAUUUAU |  |  | 922 | 399 |
| UUUUCUUUUGUGAGGAUAUACUUCUUUUUUUUUUUGUAGAAGGCACAUGAGGAUCACCCAUGUUUUCUUUUCUG | 18.9 | 21.8 |  |  |
| GCAUAUAUAUAAGGAUAUGCAUCACUGAGAAAUUUAGUGAGGAAGAUCACAUGAGGAUCACCCAUGUAGAAGGUAUAUAUGUGC | 8.18 | 46 |  |  |
| AUGCCUUAUGUAGGAUAUGCAUAGAGUUGCUAUGCAGAAGGACAUGAGGAUCACCCAUGUAUGUAUACCUUACAAAUCUAGCAU | 38.6 | 230 |  |  |
| ACGGCUGUCAGAGGAUAUGGUUACAUGAGGAUCACCCAUGUCAAGGGUCUAACUAAGUAUAGCUACUAGAAGGCUGAUGGCCGA | 158 | 107 |  |  |
| AACUGACAUGAGGAUCACCCAUGUCAGGAUAUGACUUCAAAAUAAAAAUAAAAUGAUGUCAGAAGGGACAUGGA | 22.6 | 36.1 |  |  |
| AAAAAACAUGAGGAUCACCCAUGUGAGGAUAUGCAAAAAAAAAAAAAAAAAUAAAAAAGCAGAAGGCACAAAAA | 63.4 | 86.2 |  |  |
| GGUACCAACACAGGAUAUGCUUUCCUUUGGGAAGCAGAAGGGUGAAAACAUGAGGAUCACCCAUGUGGUACCGGGCGUGAGCCC |  |  | 534 | 39 |
| GUAAAUGGUAUGGCUUCGACCACACAGGAUAUGAAAAUGUACAUGAGGAUCACCCAUGUUCUGAAUCAGAAGGGUGAUGGACGG |  |  | 20.7 | 6.74 |
| GUGGUCAGACAUGAGGAUCACCCAUGUGGAAUAAAUAAGGUUUAGGAUAUGGAAUAUAGGAUAUACCAGAAGGGAGGGUUGGUG |  |  | 142 | 146 |
| UAGCUCUCGGCAGGAUAUCCUGCAUAAUGUCGAGUCCGCGCCCGGACAUGAGGAUCACCCAUGUAGGAGAAGGGCCCACGGGCG | 28 | 32.3 |  |  |
| AAAAACUAAGGAUAUACAUGAGGAUCACCCAUGUAAAAAAUGCAUGGGAAAACCUCAUGUAGAAGGUAGAAAAA | 20.6 | 17.2 |  |  |
